Data on 31 molecules can be found in ChEMBL document CHEMBL3352198, “Design, synthesis, biological evaluation of substituted benzofurans as DNA gyraseB inhibitors of Mycobacterium tuberculosis” (Bioorg Med Chem, 2014).

What is called MIC is the lowest concentration found to suppress growth. Lower therefore signals a more susceptible organism. Usually IC50 stands for the concentration that inhibits the measured activity by half. In general, ΔTm refers to the change in melting temperature against a reference sample.

≈ marks a conversion by molar mass, not a printed value. Calls of active or inactive are those of the source. The calls are words filed in the database; no cut-off is given here.

Data set [1] relates to Mycobacterium tuberculosis. Briefly: Antibacterial activity against Mycobacterium tuberculosis H37Rv after 7 days by microplate alamar blue assay method. It counts as functional. The settings on record: 168 h. The gist of the method:
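Mtb H37Rv inoculum taken from fresh LJ medium, resuspended in 7H9-S (7H9, 0.1% casitone, 0.5% glycerol, OADC), adjusted to McFarland No. 1 and diluted 1:20. Two-fold serial drug dilutions in 7H9-S, with growth and sterile controls. Incubated 7 days at 37 °C, alamar blue added, reincubated overnight. MIC taken as lowest concentration preventing the blue-to-pink colour change.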
(Alamar Blue is a resazurin reagent that responds to reducing activity.)

The target in the next data set is DNA gyrase subunit B (Mycobacterium smegmatis, UniProt P0C559). Briefly: Inhibition of 6-His-tagged Mycobacterium smegmatis GyrB expressed in Escherichia coli BL21 (DE3) pLysS cells incubated for 100 mins in presence of ATP by malachite green dye based ATP assay. Also on record: species or system Mycolicibacterium smegmatis.
Data set [2] can be described thus: Cytotoxicity against mouse RAW264.7 cells assessed as inhibition of cell viability at 100 uM after 48 hrs by MTT assay. It counts as cell-based. Particulars: read-out: INH. In short, it runs like this: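 RAW 264.7 mouse macrophages, 5 × 10^5 cells per well, exposed to compounds at 37 °C, 5% CO2 for 48 h. MTT added about 4 h before the end, then supernatant removed and DMSO added. Absorbance read at 560 nm against blank, triplicate wells per concentration, result expressed as % inhibition.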
Background: Formazan colour is commonly taken as a measure of viable cells.

For data set [3], the target named is DNA gyrase subunit A/DNA gyrase subunit B (Mycobacterium tuberculosis (strain ATCC 25618 / H37Rv), UniProt P9WG45+P9WG47). Briefly: Inhibition of Mycobacterium tuberculosis DNA gyrase supercoiling activity using relaxed pBR322 substrate incubated for 30 mins by ethidium bromide staining method.
The target in data set [4] is DNA gyrase subunit B (Escherichia coli) (UniProt P0AES6). Briefly: Inhibition of Escherichia coli GyrB at 50 uM.
Data set [5] has as its target DNA gyrase subunit B (Staphylococcus aureus) (UniProt P0A0K8). Briefly: Inhibition of Staphylococcus aureus GyrB at 50 uM.
Data set [6] has as its target DNA gyrase subunit B (Mycobacterium smegmatis) (UniProt P0C559). Particulars: Mycolicibacterium smegmatis.

DNA gyrase subunit B, sequence (P0C559 whole entry): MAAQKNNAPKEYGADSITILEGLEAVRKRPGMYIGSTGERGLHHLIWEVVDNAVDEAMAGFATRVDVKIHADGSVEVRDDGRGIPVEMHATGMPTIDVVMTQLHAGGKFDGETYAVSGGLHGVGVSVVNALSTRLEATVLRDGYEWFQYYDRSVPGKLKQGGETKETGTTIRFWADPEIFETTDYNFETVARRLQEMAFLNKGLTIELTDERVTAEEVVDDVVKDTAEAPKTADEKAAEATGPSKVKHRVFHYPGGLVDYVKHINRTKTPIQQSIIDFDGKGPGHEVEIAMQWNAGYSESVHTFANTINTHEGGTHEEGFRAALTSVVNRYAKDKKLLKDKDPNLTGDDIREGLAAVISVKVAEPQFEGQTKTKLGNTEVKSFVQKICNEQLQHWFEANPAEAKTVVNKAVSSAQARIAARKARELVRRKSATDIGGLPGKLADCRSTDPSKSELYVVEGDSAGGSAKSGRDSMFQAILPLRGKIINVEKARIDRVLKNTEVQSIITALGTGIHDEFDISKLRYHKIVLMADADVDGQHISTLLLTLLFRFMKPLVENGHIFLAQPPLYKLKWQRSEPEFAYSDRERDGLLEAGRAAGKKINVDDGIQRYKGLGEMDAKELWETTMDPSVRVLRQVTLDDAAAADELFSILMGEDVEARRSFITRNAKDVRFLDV
DNA gyrase subunit A/DNA gyrase subunit B, sequence (P9WG45 whole entry): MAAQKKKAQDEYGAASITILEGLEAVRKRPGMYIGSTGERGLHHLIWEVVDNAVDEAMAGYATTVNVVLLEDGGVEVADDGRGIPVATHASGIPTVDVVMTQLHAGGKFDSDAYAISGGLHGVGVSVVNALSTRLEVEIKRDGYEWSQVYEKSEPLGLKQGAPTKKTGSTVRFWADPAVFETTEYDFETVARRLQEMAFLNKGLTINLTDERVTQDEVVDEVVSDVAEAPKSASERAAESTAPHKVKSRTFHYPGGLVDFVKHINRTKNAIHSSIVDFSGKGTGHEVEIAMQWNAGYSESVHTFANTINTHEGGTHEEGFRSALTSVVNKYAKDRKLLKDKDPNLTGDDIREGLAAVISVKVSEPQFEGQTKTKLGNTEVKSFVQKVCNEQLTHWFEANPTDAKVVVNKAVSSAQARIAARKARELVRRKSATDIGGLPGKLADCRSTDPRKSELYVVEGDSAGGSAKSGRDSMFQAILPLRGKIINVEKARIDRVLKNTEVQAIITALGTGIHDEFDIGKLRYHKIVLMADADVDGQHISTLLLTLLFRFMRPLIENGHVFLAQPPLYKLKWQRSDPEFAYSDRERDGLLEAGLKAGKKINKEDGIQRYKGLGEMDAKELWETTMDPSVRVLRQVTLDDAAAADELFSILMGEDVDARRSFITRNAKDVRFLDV
DNA gyrase subunit A/DNA gyrase subunit B, sequence (P9WG47 whole entry): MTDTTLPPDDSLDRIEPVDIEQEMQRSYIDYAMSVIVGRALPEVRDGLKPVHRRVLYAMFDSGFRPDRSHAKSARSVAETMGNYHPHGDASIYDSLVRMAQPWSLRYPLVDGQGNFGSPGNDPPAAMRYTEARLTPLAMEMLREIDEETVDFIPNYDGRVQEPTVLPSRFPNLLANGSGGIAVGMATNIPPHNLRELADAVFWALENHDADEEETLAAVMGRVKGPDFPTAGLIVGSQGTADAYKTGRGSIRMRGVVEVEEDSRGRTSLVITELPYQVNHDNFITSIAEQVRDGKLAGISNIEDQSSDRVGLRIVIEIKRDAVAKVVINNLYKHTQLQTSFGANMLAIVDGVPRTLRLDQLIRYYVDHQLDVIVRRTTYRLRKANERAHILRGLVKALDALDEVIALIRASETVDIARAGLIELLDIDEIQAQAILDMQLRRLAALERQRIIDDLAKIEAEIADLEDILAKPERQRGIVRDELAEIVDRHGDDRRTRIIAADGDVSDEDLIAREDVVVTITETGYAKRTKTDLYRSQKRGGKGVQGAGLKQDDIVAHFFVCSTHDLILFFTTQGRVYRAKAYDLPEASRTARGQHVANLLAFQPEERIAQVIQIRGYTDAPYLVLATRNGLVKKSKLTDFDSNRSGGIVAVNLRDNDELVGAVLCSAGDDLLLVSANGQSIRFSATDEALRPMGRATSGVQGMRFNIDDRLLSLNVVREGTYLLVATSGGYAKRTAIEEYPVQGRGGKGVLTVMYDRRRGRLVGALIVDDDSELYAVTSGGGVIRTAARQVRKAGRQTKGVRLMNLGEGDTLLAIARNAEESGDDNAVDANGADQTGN
DNA gyrase subunit B (Staphylococcus aureus), sequence (P0A0K8 2-644 limits assumed): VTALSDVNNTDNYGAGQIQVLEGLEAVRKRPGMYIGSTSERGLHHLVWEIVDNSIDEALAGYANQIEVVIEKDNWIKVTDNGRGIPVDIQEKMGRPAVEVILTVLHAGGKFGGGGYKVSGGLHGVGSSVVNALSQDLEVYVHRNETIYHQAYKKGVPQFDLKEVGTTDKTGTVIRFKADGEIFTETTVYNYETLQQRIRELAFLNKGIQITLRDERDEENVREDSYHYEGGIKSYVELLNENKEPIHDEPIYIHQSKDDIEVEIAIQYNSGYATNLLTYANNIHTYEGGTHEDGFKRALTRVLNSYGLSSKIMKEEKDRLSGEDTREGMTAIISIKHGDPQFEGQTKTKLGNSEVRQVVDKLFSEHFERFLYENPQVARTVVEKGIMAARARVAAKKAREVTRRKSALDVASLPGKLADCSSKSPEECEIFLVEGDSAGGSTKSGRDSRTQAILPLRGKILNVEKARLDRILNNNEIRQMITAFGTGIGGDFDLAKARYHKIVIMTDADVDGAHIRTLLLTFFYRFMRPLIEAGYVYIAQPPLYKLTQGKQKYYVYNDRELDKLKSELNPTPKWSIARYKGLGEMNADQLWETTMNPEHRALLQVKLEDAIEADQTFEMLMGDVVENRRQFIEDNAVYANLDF
DNA gyrase subunit B (Mycobacterium smegmatis), sequence (P0C559 2-675 limits assumed): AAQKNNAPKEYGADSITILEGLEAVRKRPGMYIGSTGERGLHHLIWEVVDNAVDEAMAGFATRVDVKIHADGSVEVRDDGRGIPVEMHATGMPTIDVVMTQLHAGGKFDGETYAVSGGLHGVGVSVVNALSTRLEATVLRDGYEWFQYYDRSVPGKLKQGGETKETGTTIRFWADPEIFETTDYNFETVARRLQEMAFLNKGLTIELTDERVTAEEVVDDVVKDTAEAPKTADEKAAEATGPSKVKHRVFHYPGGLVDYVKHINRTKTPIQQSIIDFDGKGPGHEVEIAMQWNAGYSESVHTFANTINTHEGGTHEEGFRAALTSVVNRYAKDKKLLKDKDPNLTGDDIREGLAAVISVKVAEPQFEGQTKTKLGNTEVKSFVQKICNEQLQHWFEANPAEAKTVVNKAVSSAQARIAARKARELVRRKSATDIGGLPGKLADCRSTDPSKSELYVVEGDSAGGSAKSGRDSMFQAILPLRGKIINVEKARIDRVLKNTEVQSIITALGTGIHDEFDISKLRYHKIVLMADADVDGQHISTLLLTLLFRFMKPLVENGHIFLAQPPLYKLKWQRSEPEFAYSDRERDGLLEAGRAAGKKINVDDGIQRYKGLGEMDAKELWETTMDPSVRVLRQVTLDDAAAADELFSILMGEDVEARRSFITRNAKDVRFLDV

`CCOC(=O)c1cc2cc(N3CCN(C(=O)c4c(F)cccc4F)CC3)ccc2o1` registered an MIC in data set [1] of 11.6 µM (≈ 4.81 µg/mL). Moreover, the IC50 on DNA gyrase subunit B was found to be 6.21 µM; in data set [3] it was 2.9 µM. Moreover, in data set [2], the cytotoxicity at 48 h, 100 µM turned out to be 7.54%.

In turn, `CCOC(=O)c1cc2cc(N3CCN(C(=O)c4cccc5ccccc45)CC3)ccc2o1` gave an MIC in data set [1] of 13.2 µM (≈ 5.64 µg/mL). Moreover, the IC50 at DNA gyrase subunit B was determined as 9.08 µM; in data set [3], 3.6 µM. Moreover, the cytotoxicity at 48 h, 100 µM in data set [2] stood at 3.64%.

On to `CCOC(=O)c1cc2cc(N3CCN(C(=O)c4ccc(C(F)(F)F)cc4)CC3)ccc2o1`, for which, in data set [1], the MIC is 54 µM (≈ 24.1 µg/mL). The IC50 on DNA gyrase subunit B came to 52.1 µM; in data set [3] it was 45.1 µM. Besides, the cytotoxicity at 48 h, 100 µM in data set [2] is 3.5%.

With `CCOC(=O)c1cc2cc(N3CCN(C(=O)c4c(Cl)cccc4Cl)CC3)ccc2o1`, the MIC in data set [1] was found to be 10 µM (≈ 4.49 µg/mL). The IC50 at DNA gyrase subunit B is 10.7 µM; in data set [3] it was 3.1 µM. Besides, the cytotoxicity at 48 h, 100 µM in data set [2] was 6.98%.

In data set [1], `CC1COc2c(N3CCN(C)CC3)c(F)cc3c(=O)c(C(=O)O)cn1c23` (stereo unspecified) [OFLOXACIN] gave an MIC of 2.16 µM (≈ 0.781 µg/mL).

`CCOC(=O)c1cc2cc(N3CCN(C(=O)C4Cc5ccccc5N4)CC3)ccc2o1` (stereo unspecified) registered an MIC in data set [1] of 9.23 µM (≈ 3.87 µg/mL). For the same molecule, the IC50 is 3.89 µM on DNA gyrase subunit B and 0.84 µM in data set [3]. The cytotoxicity at 48 h, 100 µM in data set [2] amounted to 29.8%.

In data set [1], `CCOC(=O)c1cc2cc(N3CCN(C(=O)Cc4ccccc4)CC3)ccc2o1` registered an MIC of 12.3 µM (≈ 4.84 µg/mL). The IC50 was 9.2 µM at DNA gyrase subunit B and 6.81 µM in data set [3]. For the same molecule, the cytotoxicity at 48 h, 100 µM in data set [2] is 15.1%.

In turn, `CCOC(=O)c1cc2cc(N3CCN(C(=O)c4nccnc4Cl)CC3)ccc2o1` came in with an MIC in data set [1] of 13.9 µM (≈ 5.77 µg/mL). Moreover, the IC50 on DNA gyrase subunit B stood at 12.7 µM; in data set [3] it was 3.12 µM. Moreover, the cytotoxicity at 48 h, 100 µM in data set [2] stood at 30.1%.

In data set [1], `CCOC(=O)c1cc2cc(N3CCN(C(=O)Cc4ccc(Cl)cc4)CC3)ccc2o1` showed an MIC of 20.2 µM (≈ 8.63 µg/mL). In addition, the IC50 at DNA gyrase subunit B was found to be 14.5 µM; in data set [3], 8.9 µM. Also, in data set [2], the cytotoxicity at 48 h, 100 µM came out at 29.2%.

Consider `CCOC(=O)c1cc2cc(N3CCN(C(=O)Cc4c(F)cc(F)cc4F)CC3)ccc2o1`, for which the MIC in data set [1] amounted to 17.1 µM (≈ 7.61 µg/mL). Also, the IC50 on DNA gyrase subunit B is 12.4 µM; in data set [3], 6.1 µM. In addition, the cytotoxicity at 48 h, 100 µM in data set [2] is 14%.

Consider `CCOC(=O)c1cc2cc(N3CCN(C(=O)Cc4ccc(F)cc4)CC3)ccc2o1`, for which, in data set [1], the MIC was 40.2 µM (≈ 16.5 µg/mL). Moreover, the figures for the IC50 (at DNA gyrase subunit B; in data set [3]) were 38.4 µM and 26.9 µM, respectively. The cytotoxicity at 48 h, 100 µM in data set [2] was 30.4%.

In data set [1], `CCOC(=O)c1cc2cc(N3CCN(C(=O)c4ccc(C5CCOCC5)cc4)CC3)ccc2o1` had an MIC of 9.8 µM (≈ 4.53 µg/mL). In addition, the IC50 at DNA gyrase subunit B was determined as 6.7 µM; in data set [3], 0.91 µM. In addition, the cytotoxicity at 48 h, 100 µM in data set [2] was 6.75%.

In data set [1], `CCOC(=O)c1cc2cc(N3CCN(C(=O)c4cccnc4Cl)CC3)ccc2o1` gave an MIC of 11 µM (≈ 4.54 µg/mL). For the same molecule, the half-maximal inhibitory concentration (IC50) on DNA gyrase subunit B was determined as 7.94 µM; in data set [3] it was 1.5 µM. The cytotoxicity at 48 h, 100 µM in data set [2] was found to be 7.55%.

The molecule `CCOC(=O)c1cc2cc(N3CCN(C(=O)COc4ccccc4)CC3)ccc2o1` gave an MIC in data set [1] of 9.35 µM (≈ 3.82 µg/mL). Besides, the IC50 was 3.97 µM at DNA gyrase subunit B and 1.14 µM in data set [3]. Moreover, in data set [2], the cytotoxicity at 48 h, 100 µM stood at 7.65%.

Molecule `CCOC(=O)c1sc(-c2ccccc2)nc1N1CCC(NCc2ccc(F)cc2)CC1` registered an MIC in data set [1] of 28.4 µM (≈ 12.5 µg/mL).

`CCOC(=O)c1cc2cc(N3CCN(C(=O)c4ccccc4C(F)(F)F)CC3)ccc2o1` registered an MIC in data set [1] of 38.4 µM (≈ 17.2 µg/mL). Also, the IC50 at DNA gyrase subunit B came out at 36.9 µM; in data set [3], 26.3 µM. For the same molecule, the cytotoxicity at 48 h, 100 µM in data set [2] was determined as 14%.

The molecule `CCOC(=O)c1cc2cc(N3CCN(C(=O)c4cccc(OC)c4)CC3)ccc2o1` had an MIC in data set [1] of 9.67 µM (≈ 3.95 µg/mL). Also, the IC50 on DNA gyrase subunit B amounted to 5.01 µM; in data set [3], 2.52 µM. Also, in data set [2], the cytotoxicity at 48 h, 100 µM came out at 15.3%.

In data set [1], `CO[C@@H]1[C@@H](OC(N)=O)[C@@H](O)[C@H](Oc2ccc3c(O)c(NC(=O)c4ccc(O)c(CC=C(C)C)c4)c(=O)oc3c2C)OC1(C)C` [NOVOBIOCIN] yielded an MIC above 200 µM. Further, the cytotoxicity at 48 h, 100 µM in data set [2] was 19.4%.

Turning to `CCOC(=O)c1cc2cc(N3CCN(C(=O)Cc4ccc(OC)cc4)CC3)ccc2o1`, the MIC in data set [1] was 18.2 µM (≈ 7.68 µg/mL). The IC50 on DNA gyrase subunit B is 10.2 µM; in data set [3] it was 7.4 µM. For the same molecule, the cytotoxicity at 48 h, 100 µM in data set [2] stood at 7.39%.

In data set [1], `CCOC(=O)c1cc2cc(N3CCN(C(=O)CCc4ccc(F)cc4)CC3)ccc2o1` came in with an MIC of 9.57 µM (≈ 4.06 µg/mL). In addition, the IC50 at DNA gyrase subunit B was 6.14 µM; in data set [3] it was 3.13 µM. Besides, the cytotoxicity at 48 h, 100 µM in data set [2] is 14.7%.

Consider `CC[C@@H](CO)NCCN[C@@H](CC)CO` [ETHAMBUTOL], for which the MIC in data set [1] was 9.84 µM (≈ 2.01 µg/mL).

`CCOC(=O)c1cc2cc(N3CCN(C(=O)CC4CCCCC4)CC3)ccc2o1` displayed an MIC in data set [1] of 38.4 µM (≈ 15.3 µg/mL). Besides, the IC50 on DNA gyrase subunit B is 36.3 µM; in data set [3], 25.2 µM. The cytotoxicity at 48 h, 100 µM in data set [2] worked out at 31.4%.

For `COc1c(N2C[C@@H]3CCCN[C@@H]3C2)c(F)cc2c(=O)c(C(=O)O)cn(C3CC3)c12` [MOXIFLOXACIN], the MIC in data set [1] was determined as 8.6 µM (≈ 3.45 µg/mL). At DNA gyrase subunit B, the IC50 was above 50 µM.

In data set [1], `CCOC(=O)c1cc2cc(N3CCN(C(=O)CC(C)C)CC3)ccc2o1` had an MIC of 32.1 µM (≈ 11.5 µg/mL). The IC50 at DNA gyrase subunit B is 41.1 µM; in data set [3], 29.1 µM. Moreover, the cytotoxicity at 48 h, 100 µM in data set [2] is 8.71%.

The molecule `CCOC(=O)c1cc2cc(N3CCN(C(=O)c4ccccc4OC(F)(F)F)CC3)ccc2o1` had an MIC in data set [1] of 30.2 µM (≈ 14 µg/mL). For the same molecule, the figures for the IC50 (on DNA gyrase subunit B; in data set [3]) were 29.2 µM and 15.6 µM, respectively. Further, in data set [2], the cytotoxicity at 48 h, 100 µM came out at 27%.

The molecule `NNC(=O)c1ccncc1` [ISONIAZID] showed an MIC in data set [1] of 0.66 µM (≈ 0.0905 µg/mL).

In data set [1], `CCOC(=O)c1cc2cc(N3CCN(C(=O)C4CCN(C(=O)OC(C)(C)C)CC4)CC3)ccc2o1` gave an MIC of 9.18 µM (≈ 4.46 µg/mL). For the same molecule, the IC50 was determined as 3.2 µM at DNA gyrase subunit B and 0.81 µM in data set [3]. The inhibition entry in data set [4] and in data set [5] was “inactive” in each case. In data set [2], the cytotoxicity at 48 h, 100 µM was found to be 3.21%. Besides, in data set [6], the ΔTm stood at 2.7 °C.

`CCOC(=O)c1cc2cc(N3CCN(C(=O)c4ccco4)CC3)ccc2o1`: in data set [1], it took 43.6 µM (≈ 16.1 µg/mL) to inhibit growth (MIC). Further, the IC50 at DNA gyrase subunit B was 37.3 µM; in data set [3], 24.4 µM. Moreover, the cytotoxicity at 48 h, 100 µM in data set [2] came out at 17%.

For `CCOC(=O)c1cc2cc(N3CCN(C(=O)c4ncccc4C(F)(F)F)CC3)ccc2o1`, the MIC in data set [1] came out at 26.7 µM (≈ 11.9 µg/mL). The IC50 stood at 23.4 µM at DNA gyrase subunit B and 7.81 µM in data set [3]. In data set [2], the cytotoxicity at 48 h, 100 µM was determined as 14%.

As to `CCOC(=O)c1cc2cc(N3CCN(C(=O)c4c(F)cc(OC)cc4F)CC3)ccc2o1`, in data set [1], the MIC stood at 25.4 µM (≈ 11.3 µg/mL). The IC50 at DNA gyrase subunit B came out at 24.2 µM; in data set [3], 9.8 µM. Moreover, the cytotoxicity at 48 h, 100 µM in data set [2] worked out at 7.03%.

Turning to `CCOC(=O)c1cc2cc(N3CCN(C(=O)Cc4ccc(Br)cc4)CC3)ccc2o1`, in data set [1], the lowest concentration to inhibit growth (MIC) was 19.8 µM (≈ 9.33 µg/mL). Further, the IC50 came to 16.6 µM on DNA gyrase subunit B and 5.2 µM in data set [3]. Further, the cytotoxicity at 48 h, 100 µM in data set [2] was 53%.
